{"source": "ChEMBL document CHEMBL1687928", "about": "“Discovery, optimization, and pharmacological characterization of novel heteroaroylphenylureas antagonists of C-C chemokine ligand 2 function” (J Med Chem, 2011)", "key": {"Mus musculus [1]": {"system": "Mus musculus", "experiment": "Toxicity in ICR mouse assessed as occurrence of hypoactivity at 500 mg/kg, po administered as single dose", "type": "organism-based", "parameters": "dose 500 mg/kg, route oral", "conditions": "in vivo"}, "[2]": {"experiment": "Half life in rat at 5 mg/kg, iv", "type": "ADME, organism-based", "parameters": "dose 5 mg/kg, route intravenous", "conditions": "in vivo"}, "Rattus norvegicus [3]": {"system": "Rattus norvegicus", "experiment": "Oral bioavailability in rat at 5 mg/kg, po", "type": "ADME, organism-based", "conditions": "in vivo", "how_it_was_run": "(§1)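 Rats, not fasted, received a single intravenous or oral dose.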"}, "Mus musculus [4]": {"system": "Mus musculus", "experiment": "Antiinflammatory activity in complete Freund's adjuvant-induced C57BL/6 mouse assessed as delay in autoimmune encephalomyelitis disease progression at 30 mg/kg, po BID", "type": "functional", "how_it_was_run": "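MOG33-55 peptide emulsion given subcutaneously to C57BL/6 mice, with intravenous pertussis vaccine (350 ng) right after and again 48 h later. Compound dissolved at 4 mg/mL in 3% aqueous Tween 80 (stored at 4 C), or water as vehicle, given orally b.i.d. from the day of immunization (day 0). Mice monitored daily for disease onset and clinical score (0–5 scale).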"}, "[5]": {"experiment": "Cmax in rat at 5 mg/kg, po", "type": "ADME, organism-based", "parameters": "dose 5 mg/kg, route oral", "conditions": "in vivo"}, "CYP3A4": {"target": "CYP3A4 (Homo sapiens, UniProt P08684)", "sequence (P08684 whole entry)": "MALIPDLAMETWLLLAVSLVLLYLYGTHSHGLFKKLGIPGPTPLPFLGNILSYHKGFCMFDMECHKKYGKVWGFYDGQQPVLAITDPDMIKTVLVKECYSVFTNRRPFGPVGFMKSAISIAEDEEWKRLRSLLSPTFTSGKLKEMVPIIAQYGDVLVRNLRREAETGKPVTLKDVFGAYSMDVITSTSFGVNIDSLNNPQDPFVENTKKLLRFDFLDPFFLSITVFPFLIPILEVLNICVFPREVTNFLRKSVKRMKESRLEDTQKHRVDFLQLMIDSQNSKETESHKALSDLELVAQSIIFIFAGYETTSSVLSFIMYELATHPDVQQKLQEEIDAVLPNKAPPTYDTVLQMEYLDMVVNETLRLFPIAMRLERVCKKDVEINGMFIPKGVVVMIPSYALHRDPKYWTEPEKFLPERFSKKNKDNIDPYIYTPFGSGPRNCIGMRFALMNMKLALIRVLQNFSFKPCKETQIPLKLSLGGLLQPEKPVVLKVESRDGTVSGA", "experiment": "Inhibition of CYP3A4 at 1 uM", "type": "ADME"}, "CYP1A2": {"target": "T1, CYP1A2 (Homo sapiens, UniProt P05177)", "T1 sequence (P05177 whole entry)": "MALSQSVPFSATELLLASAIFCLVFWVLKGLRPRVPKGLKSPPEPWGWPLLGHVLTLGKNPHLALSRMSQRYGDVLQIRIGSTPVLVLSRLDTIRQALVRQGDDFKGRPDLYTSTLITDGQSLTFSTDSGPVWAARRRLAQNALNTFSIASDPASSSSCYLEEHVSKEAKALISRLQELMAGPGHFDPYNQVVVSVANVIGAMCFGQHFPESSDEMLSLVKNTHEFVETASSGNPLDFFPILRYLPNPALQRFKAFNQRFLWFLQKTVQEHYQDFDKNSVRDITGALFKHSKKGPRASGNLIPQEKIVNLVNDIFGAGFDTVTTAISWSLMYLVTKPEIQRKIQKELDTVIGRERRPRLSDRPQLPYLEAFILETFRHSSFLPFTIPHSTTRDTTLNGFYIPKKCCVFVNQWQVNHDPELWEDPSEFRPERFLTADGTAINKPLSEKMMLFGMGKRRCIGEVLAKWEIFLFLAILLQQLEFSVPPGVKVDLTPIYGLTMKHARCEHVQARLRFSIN", "experiment": "Inhibition of CYP1A2 at 100 uM", "type": "ADME"}, "Mus musculus [6]": {"system": "Mus musculus", "experiment": "Toxicity in ICR mouse assessed as CNS excitation at 1000 mg/kg, po administered as single dose", "type": "organism-based", "parameters": "dose 1000 mg/kg, route oral", "conditions": "in vivo"}, "[7]": {"experiment": "Aqueous solubility of the compound at pH 7.4", "type": "physicochemical"}, "Rattus norvegicus [8]": {"system": "Rattus norvegicus", "experiment": "Drug uptake in collagen-induced Lewis rat bone marrow at 2 to 30 mg/kg, po measured 5 hrs post last dose", "type": "functional, organism-based", "how_it_was_run": "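In the rat collagen-induced arthritis study (oral b.i.d. dosing for 28 days), compound concentration was measured in plasma, tarsal homogenates and thigh-bone marrow. Samples were taken 5 h after the last dose on day 28.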"}, "Rattus norvegicus [9]": {"system": "Rattus norvegicus", "experiment": "Antiinflammatory activity in collagen-induced arthritis Lewis rat model assessed as inhibition of paw edema at 2 to 30 mg/kg, po BID for 28 days measured on […] by Plethysmometer", "type": "functional, organism-based", "how_it_was_run": "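Female Lewis SPF rats, 6 weeks old (n = 8/group), were immunized at the tail base with 900 μg bovine type II collagen in Freund's complete adjuvant (4 mg/mL M. tuberculosis) on day 0. A 450 μg boost followed on day 7. Compound in 5% aqueous gum arabic was gavaged b.i.d. for 28 days from day 0, against vehicle; methotrexate 3×/week served as positive control. Hind-limb volume was read by plethysmometer on days 0, 12, 14, 21 and 28, as % increase over day 0.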"}, "[10]": {"experiment": "AUC (0 to 24 hrs) in rat at 5 mg/kg, po", "type": "ADME, organism-based", "parameters": "time < 24 hr, dose 5 mg/kg, route oral", "conditions": "plasma"}, "[11]": {"experiment": "Tmax in rat at 30 mg/kg, po", "type": "ADME, organism-based", "parameters": "dose 30 mg/kg, route oral", "conditions": "in vivo", "how_it_was_run": "as §1"}, "Mus musculus [12]": {"system": "Mus musculus", "experiment": "Toxicity in ICR mouse assessed as vacuolar degeneration in liver at 300 mg/kg, po QD for 14 days", "type": "organism-based", "parameters": "dose 300 mg/kg, route oral", "conditions": "in vivo, 336 h"}, "[13]": {"experiment": "Volume of distribution at steady state in rat at 5 mg/kg, iv", "type": "ADME, organism-based", "parameters": "dose 5 mg/kg, route intravenous", "conditions": "in vivo, read-out: Vdss", "how_it_was_run": "as §1"}, "[14]": {"experiment": "Cmax in rat at 100 mg/kg, po", "type": "ADME, organism-based", "parameters": "dose 100 mg/kg, route oral", "conditions": "in vivo"}, "CYP2C9 [15]": {"target": "T2, CYP2C9 (Homo sapiens, UniProt P11712)", "T2 sequence (P11712 whole entry)": "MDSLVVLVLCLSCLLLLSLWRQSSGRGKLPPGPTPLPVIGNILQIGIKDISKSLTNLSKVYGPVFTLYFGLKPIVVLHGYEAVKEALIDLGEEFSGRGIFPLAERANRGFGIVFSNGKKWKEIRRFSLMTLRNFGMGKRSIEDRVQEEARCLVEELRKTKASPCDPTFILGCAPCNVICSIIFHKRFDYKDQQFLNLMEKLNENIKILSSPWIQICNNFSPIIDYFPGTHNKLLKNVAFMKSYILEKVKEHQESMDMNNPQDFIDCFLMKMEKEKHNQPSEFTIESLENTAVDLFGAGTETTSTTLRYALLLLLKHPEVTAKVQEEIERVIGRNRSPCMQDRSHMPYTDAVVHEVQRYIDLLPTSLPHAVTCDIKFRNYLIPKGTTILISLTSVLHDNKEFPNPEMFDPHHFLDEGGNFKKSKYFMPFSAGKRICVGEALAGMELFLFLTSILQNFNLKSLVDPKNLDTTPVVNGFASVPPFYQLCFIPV", "experiment": "Inhibition of CYP2C9 at 1 uM", "type": "ADME"}, "CYP2C19 [16]": {"target": "T3, CYP2C19 (Homo sapiens, UniProt P33261)", "T3 sequence (P33261 whole entry)": "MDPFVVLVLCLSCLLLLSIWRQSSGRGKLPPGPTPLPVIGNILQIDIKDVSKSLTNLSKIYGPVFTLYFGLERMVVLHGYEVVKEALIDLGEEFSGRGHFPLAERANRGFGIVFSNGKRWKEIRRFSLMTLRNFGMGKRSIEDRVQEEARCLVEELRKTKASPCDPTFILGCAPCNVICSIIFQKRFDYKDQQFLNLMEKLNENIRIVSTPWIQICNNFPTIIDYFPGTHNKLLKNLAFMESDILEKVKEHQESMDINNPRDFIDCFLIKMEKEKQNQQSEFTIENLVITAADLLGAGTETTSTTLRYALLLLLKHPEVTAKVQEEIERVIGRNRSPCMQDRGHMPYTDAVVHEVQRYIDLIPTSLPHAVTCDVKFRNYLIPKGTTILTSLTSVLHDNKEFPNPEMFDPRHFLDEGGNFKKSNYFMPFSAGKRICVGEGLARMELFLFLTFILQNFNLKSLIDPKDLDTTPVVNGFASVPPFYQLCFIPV", "experiment": "Inhibition of CYP2C19 at 100 uM", "type": "ADME"}, "[17]": {"experiment": "Tmax in rat at 5 mg/kg, po", "type": "ADME, organism-based", "parameters": "dose 5 mg/kg, route oral", "conditions": "in vivo", "how_it_was_run": "as §1"}, "Rattus norvegicus [18]": {"system": "Rattus norvegicus", "experiment": "Inhibition of bone resorption in joints of collagen-induced arthritis Lewis rat model at 30 mg/kg, po BID for 28 days", "type": "functional, organism-based", "parameters": "dose 30 mg/kg", "how_it_was_run": "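Female Lewis SPF rats, 6 weeks old (n = 8/group). CIA was induced on day 0 by intradermal injection at the tail base of 900 μg bovine type II collagen in Freund's complete adjuvant, with a 450 μg boost on day 7. Compound in 5% gum arabic was given by gavage b.i.d. for 28 days from day 0. Hind-paw radiographs were taken on day 29 and scored blind from 0 to 4, averaging both legs. Two-tailed t test.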"}, "CYP2D6": {"target": "CYP2D6 (Homo sapiens, UniProt P10635)", "sequence (P10635 whole entry)": "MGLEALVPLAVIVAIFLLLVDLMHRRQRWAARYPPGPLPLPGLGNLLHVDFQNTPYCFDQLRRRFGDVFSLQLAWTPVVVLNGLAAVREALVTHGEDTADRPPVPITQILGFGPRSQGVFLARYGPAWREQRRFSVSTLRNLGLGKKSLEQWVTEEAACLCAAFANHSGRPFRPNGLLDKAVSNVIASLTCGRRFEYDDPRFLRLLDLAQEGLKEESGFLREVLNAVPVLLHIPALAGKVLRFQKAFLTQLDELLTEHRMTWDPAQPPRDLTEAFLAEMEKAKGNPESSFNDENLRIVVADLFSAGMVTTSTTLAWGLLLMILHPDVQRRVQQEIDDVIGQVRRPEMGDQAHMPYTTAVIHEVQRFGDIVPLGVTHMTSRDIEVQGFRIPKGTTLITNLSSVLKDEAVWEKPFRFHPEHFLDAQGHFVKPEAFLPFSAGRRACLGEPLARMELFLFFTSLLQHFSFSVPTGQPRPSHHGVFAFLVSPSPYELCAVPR", "experiment": "Inhibition of CYP2D6 at 1 uM", "type": "ADME"}, "Mus musculus [19]": {"system": "Mus musculus", "experiment": "Toxicity in ICR mouse at 100 mg/kg, po QD for 14 days", "type": "organism-based", "parameters": "dose 100 mg/kg, route oral", "conditions": "in vivo, 336 h", "how_it_was_run": "(§2)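 Repeated-dose study in 6-week-old male ICR mice. Vehicle or 30, 100 or 300 mg/kg was given orally once daily for 14 days. Survival, behavior, body weight and liver enzymes (AST, ALT) were monitored.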"}, "Mus musculus [20]": {"system": "Mus musculus", "experiment": "Toxicity in ICR mouse at 100 mg/kg, po administered as single dose", "type": "organism-based", "parameters": "dose 100 mg/kg, route oral", "conditions": "in vivo"}, "Mus musculus [21]": {"system": "Mus musculus", "experiment": "Toxicity in ICR mouse assessed as increase in AST level at 300 mg/kg, po QD for 14 days", "type": "organism-based", "parameters": "dose 300 mg/kg, route oral", "conditions": "in vivo, 336 h", "how_it_was_run": "as §2"}, "CYP2C19 [22]": {"target": "T3, CYP2C19", "experiment": "Inhibition of CYP2C19 at 1 uM", "type": "ADME"}, "CYP2C9 [23]": {"target": "T2, CYP2C9", "experiment": "Inhibition of CYP2C9 at 100 uM", "type": "ADME"}, "[24]": {"experiment": "Clearance in rat at 5 mg/kg, iv", "type": "ADME, organism-based", "parameters": "dose 5 mg/kg, route intravenous", "conditions": "in vivo"}, "Mus musculus [25]": {"system": "Mus musculus", "experiment": "Toxicity in ICR mouse assessed as increase in ALT level at 300 mg/kg, po QD for 14 days", "type": "organism-based", "parameters": "dose 300 mg/kg, route oral", "conditions": "in vivo, 336 h", "how_it_was_run": "as §2"}, "[26]": {"experiment": "AUC (0 to 24 hrs) in rat at 100 mg/kg, po", "type": "ADME, organism-based", "parameters": "time < 24 hr, dose 100 mg/kg, route oral", "conditions": "plasma"}, "[27]": {"experiment": "AUC (0 to 24 hrs) in rat at 30 mg/kg, po", "type": "ADME, organism-based", "parameters": "time < 24 hr, dose 30 mg/kg, route oral", "conditions": "plasma"}, "[28]": {"experiment": "AUC (0 to 24 hrs) in rat at 5 mg/kg, iv", "type": "ADME, organism-based", "parameters": "time < 24 hr, dose 5 mg/kg, route intravenous", "conditions": "plasma"}, "Mus musculus [29]": {"system": "Mus musculus", "experiment": "Immunosuppressive activity in delayed-type hypersensitivity po dosed […] ICR mouse assessed as inhibition of sheep RBC-induced foot-pad swelling administered 1 hr prior and 2 hr after SRBC challenge measured on day 5 by Plethysmometer", "type": "functional, organism-based"}}, "note": "Activity calls are given as the source filed them. No cut-off for these calls is given here.", "data": [{"smiles": "Cc1nn(C)c2nc(N(C)CCN(C)C)c(C(=O)NC(=O)Nc3cccc(OC(C)C)c3)cc12.Cl", "values": [{"measurement": "Activity", "setting": "Mus musculus [1]", "value": "Toxic"}, {"measurement": "half-life", "setting": "[2]", "value": 10, "unit": "h"}, {"measurement": "F", "setting": "Rattus norvegicus [3]", "value": 60, "unit": "%"}, {"measurement": "Activity", "setting": "Mus musculus [4]", "value": 32.7, "unit": "days"}, {"measurement": "Cmax", "setting": "[5]", "value": 129, "unit": "ng/mL"}, {"measurement": "inhibition at 1 µM", "setting": "CYP3A4", "value": 4, "unit": "%"}, {"measurement": "inhibition at 100 µM", "setting": "CYP1A2", "value": -2, "unit": "%"}, {"measurement": "Activity", "setting": "Mus musculus [6]", "value": "Toxic"}, {"measurement": "solubility", "setting": "[7]", "value": 7.8, "unit": "µg/mL"}, {"measurement": "Drug uptake", "setting": "Rattus norvegicus [8]", "value": "Active"}, {"measurement": "Activity", "setting": "Rattus norvegicus [9]", "value": "Dose-dependent effect"}, {"measurement": "AUC(0-t) at 24 h", "setting": "[10]", "value": 1620, "unit": "ng·h/mL"}, {"measurement": "Tmax", "setting": "[11]", "value": 3, "unit": "h"}, {"measurement": "Activity", "setting": "Mus musculus [12]", "value": "Toxic"}, {"measurement": "Vd", "setting": "[13]", "value": 9.9, "unit": "L/kg"}, {"measurement": "Cmax", "setting": "[14]", "value": 927, "unit": "ng/mL"}, {"measurement": "inhibition at 1 µM", "setting": "CYP2C9 [15]", "value": 11, "unit": "%"}, {"measurement": "inhibition at 100 µM", "setting": "CYP2C19 [16]", "value": 34, "unit": "%"}, {"measurement": "Tmax", "setting": "[17]", "value": 5, "unit": "h"}, {"measurement": "Activity", "setting": "Rattus norvegicus [18]", "value": "Active"}, {"measurement": "inhibition at 1 µM", "setting": "CYP2D6", "value": -5, "unit": "%"}, {"measurement": "Activity", "setting": "Mus musculus [19]", "value": "Non-toxic"}, {"measurement": "Activity", "setting": "Mus musculus [20]", "value": "Non-toxic"}, {"measurement": "Activity", "setting": "Mus musculus [21]", "value": "Toxic"}, {"measurement": "inhibition at 1 µM", "setting": "CYP2C19 [22]", "value": -8, "unit": "%"}, {"measurement": "inhibition at 100 µM", "setting": "CYP2C9 [23]", "value": 36, "unit": "%"}, {"measurement": "clearance", "setting": "[24]", "value": 31.7, "unit": "mL/min/kg"}, {"measurement": "Activity", "setting": "Mus musculus [25]", "value": "Toxic"}, {"measurement": "AUC(0-t) at 24 h", "setting": "[26]", "value": 15100, "unit": "ng·h/mL"}, {"measurement": "AUC(0-t) at 24 h", "setting": "[27]", "value": 5570, "unit": "ng·h/mL"}, {"measurement": "AUC(0-t) at 24 h", "setting": "[28]", "value": 2690, "unit": "ng·h/mL"}, {"measurement": "Activity", "setting": "Mus musculus [29]", "value": "Active"}]}]}
